What is called IC50 is the concentration that gives 50% inhibition. What is called Ki is a measure of affinity in units of concentration, obtained from inhibition or displacement.

Values joined by “and” are separate entries in the source; they are usually repeats but may differ in a detail not shown here. Equal entries are not always repeated. Where two headings read alike, the source gives them in different places. A value given as a limit tells only on which side of the number the result lay.

Consider 14 compounds from article PMC4025951 (Neurochemical research, 2013).

Experiment [1] relates to VGLUT. Briefly: Vesicular glutamate uptake into synaptic vesicles. The class given is biochemical, rat.
Experiment [2] has as its system plasma membrane glutamate transporter. Briefly: Na+-dependent synaptosomal glutamate uptake. The settings on record: for Glutamate uptake / %Control: 50 μM test agent; for Glutamate uptake: Na+-dependent [3H]glutamate uptake into synaptosomes; for %Control: synaptosomal glutamate uptake. The class given is biochemical, rat. In outline:
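Rat cerebrum synaptosomes (100 μg protein) were incubated 10 min at 37 °C in Krebs solution with 1 μM [3H]glutamate (5 Ci/mmol), ± 50 μM test agent. Na+-dependent uptake was NaCl minus choline chloride values, in dpm and % of control.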

Experiment [3] has as its target T1, vesicular GABA transporter (Bos taurus, UniProt G3N354).
T1 sequence (G3N354 1-526): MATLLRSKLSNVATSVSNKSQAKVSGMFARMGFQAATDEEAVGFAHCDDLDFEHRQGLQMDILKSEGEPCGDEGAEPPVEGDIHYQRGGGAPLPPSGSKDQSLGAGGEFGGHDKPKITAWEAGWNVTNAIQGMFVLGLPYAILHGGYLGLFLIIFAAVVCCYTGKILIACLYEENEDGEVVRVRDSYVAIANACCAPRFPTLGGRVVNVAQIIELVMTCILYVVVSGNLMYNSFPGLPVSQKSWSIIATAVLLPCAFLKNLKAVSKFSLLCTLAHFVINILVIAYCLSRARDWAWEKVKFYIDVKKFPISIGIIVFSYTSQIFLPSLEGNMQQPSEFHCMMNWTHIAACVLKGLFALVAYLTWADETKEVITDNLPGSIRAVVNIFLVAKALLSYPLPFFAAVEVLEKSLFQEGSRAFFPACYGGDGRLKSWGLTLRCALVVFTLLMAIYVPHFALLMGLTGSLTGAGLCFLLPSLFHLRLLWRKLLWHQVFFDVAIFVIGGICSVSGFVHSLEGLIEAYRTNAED
Briefly: Vesicular GABA uptake into synaptic vesicles. The class given is biochemical, bovine. The settings on record: concentrations up to 50 μM. In outline:
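Crude calf cerebral cortex synaptic vesicles in 20 mM K-Hepes pH 7.4, 4 mM MgSO4, 4 mM KCl, 0.25 M sucrose. Pre-incubated 10 min at 30 °C with varied test compound concentrations. Then 2 mM ATP plus 50 μM [3H]GABA for 10 min. Filtered and washed with 0.15 M KCl.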

The target in experiment [4] is VGLUT. Briefly: Kinetics of vesicular glutamate uptake with Brilliant Yellow. The class given is biochemical, rat. The settings on record: competitive with glutamate; 0, 40, 60 and 80 nM Brilliant Yellow; n=3.
Experiment [5] relates to VGLUT. The settings on record: ref [25], cited from earlier work.
The mark [6] stands for this setting: Table 1, rat brain synaptic vesicles, 50 μM [3H]glutamate ± ATP, 10-min incubation.
[7] abbreviates: Table 3, Brilliant Yellow analogs, vesicular glutamate uptake.

On to `O=S(=O)(O)c1cc(S(=O)(=O)O)c2c(N=Nc3ccc(N=Nc4ccccc4)cc3)c(O)ccc2c1` [Brilliant Crocein MOO], for which the IC50 in the experiment on VGLUT [1] (setting [6]) was determined as 7700 nM.
Regarding Sulforhodamine, in the experiment on VGLUT [1], the “Inhibitory activity on vesicular glutamate uptake” value is “rather inactive”. In the experiment on VGLUT [1] (setting [6]), the IC50 was greater than 50000 nM.
With `CC(=O)Nc1ccc(C=Cc2ccc(NC(C)=O)cc2S(=O)(=O)O)c(S(=O)(=O)O)c1` [4,4-Diacetamidostilbene-2,2’-disulfonate, 4,4’-diacetamidostilbene-2,2’-disulfonate], in the experiment with VGLUT [1] (setting [7]), the IC50 was greater than 50000 nM.
Still for that read-out and setting: the same measure for `CCOc1ccc(N=Nc2ccc(/C=C/c3ccc(N=Nc4ccc(OCC)cc4)cc3S(=O)(=O)O)c(S(=O)(=O)O)c2)cc1` [Chrysophenine]: 266 ± 70 nM.
With `O=S(=O)([O-])c1cc(N=Nc2ccc(O)cc2)ccc1/C=C/c1ccc(N=Nc2ccc(O)cc2)cc1S(=O)(=O)[O-].[Na+].[Na+]` [Brilliant Yellow], the IC50 was found to be 44 ± 7 nM in the experiment with VGLUT [1] (setting [6]) and 44 ± 6 nM in the experiment with VGLUT [1] (setting [7]). For the same compound, the “Inhibition of vesicular glutamate uptake” value with VGLUT [1] (at 0.3 μM) is 80%. In experiment [2], the Glutamate uptake is reported as 279,032 dpm. The “%Control” value in experiment [2] is given as 112%. In addition, in experiment [2] (concentrations up to 50 μM), the “Effect on synaptosomal glutamate uptake” value is given as “affected neither”. Moreover, the “Effect on vesicular GABA uptake” value in experiment [3] was “affected neither”. The Ki at VGLUT [4] is 12 nM and 12.5 nM.
Take `Cc1cc(-c2ccc(/N=N/c3c(S(=O)(=O)O)cc4cc(S(=O)(=O)O)cc(N)c4c3O)c(C)c2)ccc1/N=N/c1c(S(=O)(=O)O)cc2cc(S(=O)(=O)O)cc(N)c2c1O` [Trypan Blue]: the IC50 in the experiment with VGLUT [5] ([26]) was 49 nM. Moreover, the inhibitory constant (Ki) on VGLUT [5] is roughly 50 nM.
Nitrazine Yellow had a concentration for half-maximal inhibition (IC50) in the experiment on VGLUT [1] (setting [6]) of 4400 nM.
With `O=C([O-])C1=NN(c2ccc(S(=O)(=O)[O-])cc2)C(=O)C1N=Nc1ccc(S(=O)(=O)[O-])cc1.[Na+].[Na+].[Na+]` (centres unmarked) [Tartrazine], the “Inhibitory activity on vesicular glutamate uptake” value with VGLUT [1] was “rather inactive”. This compound displayed an IC50 in the experiment on VGLUT [1] (setting [6]) greater than 50000 nM.
`O=S(=O)(O)c1ccc2c(N=Nc3cccc4ccccc34)c(O)c(S(=O)(=O)O)cc2c1` [Bordeau R] yielded an IC50 in the experiment with VGLUT [1] (setting [6]) of 6500 nM.
On to `O=C(Nc1ccc(C=Cc2ccc(NC(=O)c3ccccc3)cc2S(=O)(=O)O)c(S(=O)(=O)O)c1)c1ccccc1` [4,4’-dibenzamidostilbene-2,2’-disulfonate], for which half-maximal inhibition in the experiment on VGLUT [1] (setting [7]) (IC50) was put at 2000 nM.
Same read-out and setting: the same measure for `O=S(=O)(O)c1cc(NS(=O)(=O)c2ccccc2)ccc1C=Cc1ccc(NS(=O)(=O)c2ccccc2)cc1S(=O)(=O)O` [4,4’-diphenylsulfonamidostilbene-2,2’-disulfonate]: greater than 50000 nM.
Consider `COc1cc(N=Nc2c(C)cc(C)cc2S(=O)(=O)[O-])c(C)cc1N=Nc1c(S(=O)(=O)[O-])cc2cc(Nc3ccccc3)ccc2c1O.[Na+].[Na+]` [Direct Violet 51], for which the midpoint of inhibition in the experiment on VGLUT [1] (setting [6]), the IC50, lay at 148 ± 31 nM. For the same compound, in experiment [2], the Glutamate uptake is 258,020 dpm and the “%Control” value came out at 104%.
The compound `O=[N+]([O-])c1ccc(C=Cc2ccc([N+](=O)[O-])cc2S(=O)(=O)O)c(S(=O)(=O)O)c1` [4,4’-Dinitrostilbene-2,2’-disulfonate, 4,4’-dinitrostilbene-2,2’-disulfonate] came in with an IC50 in the experiment with VGLUT [1] (setting [7]) of 1690 ± 110 nM.
Still for that read-out and setting: for `Nc1ccc(C=Cc2ccc(N)cc2S(=O)(=O)O)c(S(=O)(=O)O)c1` [4,4-Diaminostilbene-2,2’-disulfonate, 4,4’-diaminostilbene-2,2’-disulfonate] the value was greater than 50000 nM.
